Data published in ChEMBL document CHEMBL4038305, “Benzoxaborole Antimalarial Agents. Part 5. Lead Optimization of Novel Amide Pyrazinyloxy Benzoxaboroles and Identification of a Preclinical Candidate” (J Med Chem, 2017).

Tests used:
[1] = Clearance in CD1 mouse at 5 mg/kg, iv by HPLC/MS analysis; format: ADME, organism-based; details: in vivo
Procedure, shortened: (§1)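 Female CD-1 mice, male SD rats and beagle dogs received 5 mg/kg either iv or by oral gavage. Vehicle was PEG 300/propylene glycol/water (55/25/20, pH 6). Blood was sampled and drug measured by HPLC-MS/MS.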

[2] = Volume of distribution at steady state in CD1 mouse at 5 mg/kg, iv by HPLC/MS analysis; format: ADME, organism-based; details: in vivo, read-out: Vdss
Procedure, shortened: (§2)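 Female CD-1 mice, male SD rats or beagle dogs given 5 mg/kg by iv injection or oral gavage. Formulation was PEG300/propylene glycol/water 55/25/20, pH 6. Blood samples analysed by HPLC–MS/MS; parameters include AUC0-inf extrapolated to infinity and terminal half-life.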

[3] = Oral bioavailability in CD1 mouse at 5 mg/kg by HPLC/MS analysis; format: ADME, organism-based; details: in vivo; procedure, shortened: as §2
[4] = Cmax in CD1 mouse plasma at 5 mg/kg, po via gavage by HPLC/MS analysis; format: ADME, organism-based; design: dose 5 mg/kg, route oral; procedure, shortened: as §1
[5] = AUC (0 to infinity) in CD1 mouse at 5 mg/kg, iv by HPLC/MS analysis; format: ADME, organism-based; design: dose 5 mg/kg, time infinity, route intravenous; details: in vivo
[6] = Tmax in CD1 mouse plasma at 5 mg/kg, po via gavage by HPLC/MS analysis; format: ADME, organism-based; procedure, shortened: as §2
[7] = AUC (0 to infinity) in CD1 mouse at 5 mg/kg, po via gavage by HPLC/MS analysis; format: ADME, organism-based; design: dose 5 mg/kg, time infinity, route oral; details: in vivo
[8] = test system: Plasmodium berghei; experiment: Antimalarial activity against Plasmodium berghei infected in Swiss Webster mouse assessed as mouse survival rate at 200 mg/kg administered once daily via oral gavage for 4 consecutive days beginning 1 hr after infection measured on day 14 post infection relative to control; format: functional
Procedure, shortened: (§3)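 P. berghei-infected erythrocytes taken from a previously infected mouse were injected intraperitoneally. Oral dosing, once daily for 4 consecutive days, began 1 h after infection, in polyethylene glycol 300/propylene glycol/water (55/25/20 by weight). Chloroquine at 30 mg/kg was the positive control, with a vehicle-only group. Percent survival was recorded daily from day 4 to day 20.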

[9] = test system: Plasmodium berghei; experiment: Antimalarial activity against Plasmodium berghei infected in Swiss Webster mouse assessed as mouse survival rate at 1.1 mg/kg administered once daily via oral gavage for 4 consecutive days beginning 1 hr after infection measured on day 4 post infection relative to control; format: functional
Procedure, shortened: (§4)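 Mice given an intraperitoneal injection of P. berghei-infected erythrocytes taken from a previously infected animal. Oral dosing once daily for 4 consecutive days, starting 1 h after infection. Vehicle: polyethylene glycol 300/propylene glycol/water (weight ratio 55/25/20). Percent survival recorded daily from day 4 to day 20. Chloroquine 30 mg/kg and vehicle-only groups served as controls.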

[10] = test system: Plasmodium berghei; experiment: Antimalarial activity against Plasmodium berghei infected in Swiss Webster mouse assessed as mouse survival rate at 100 mg/kg administered once daily via oral gavage for 4 consecutive days beginning 1 hr after infection measured on day 20 post infection relative to control; format: functional; procedure, shortened: as §4
[11] = test system: Plasmodium berghei; experiment: Antimalarial activity against Plasmodium berghei infected in Swiss Webster mouse assessed as mouse survival rate at 200 mg/kg administered once daily via oral gavage for 4 consecutive days beginning 1 hr after infection measured on day 12 post infection relative to control; format: functional; procedure, shortened: as §3
[12] = test system: Plasmodium berghei; experiment: Antimalarial activity against Plasmodium berghei infected in Swiss Webster mouse assessed as mouse survival rate at 100 mg/kg administered once daily via oral gavage for 4 consecutive days beginning 1 hr after infection measured on day 15 post infection relative to control; format: functional; procedure, shortened: as §4
[13] = test system: Plasmodium berghei; experiment: Antimalarial activity against Plasmodium berghei infected in Swiss Webster mouse assessed as mouse survival rate at 200 mg/kg administered once daily via oral gavage for 4 consecutive days beginning 1 hr after infection measured on day 13 post infection relative to control; format: functional; procedure, shortened: as §3
[14] = test system: Plasmodium berghei; experiment: Antimalarial activity against Plasmodium berghei infected in Swiss Webster mouse assessed as mouse survival rate at 100 mg/kg administered once daily via oral gavage for 4 consecutive days beginning 1 hr after infection measured on day 17 post infection relative to control; format: functional; procedure, shortened: as §4
[15] = test system: Plasmodium berghei; experiment: Antimalarial activity against Plasmodium berghei infected in Swiss Webster mouse assessed as mouse survival rate at 200 mg/kg administered once daily via oral gavage for 4 consecutive days beginning 1 hr after infection measured on day 9 post infection relative to control; format: functional; procedure, shortened: as §3
[16] = test system: Plasmodium berghei; experiment: Antimalarial activity against Plasmodium berghei infected in Swiss Webster mouse assessed as mouse survival rate at 1.1 mg/kg administered once daily via oral gavage for 4 consecutive days beginning 1 hr after infection measured on day 5 post infection relative to control; format: functional; procedure, shortened: as §4
[17] = test system: Plasmodium berghei; experiment: Antimalarial activity against Plasmodium berghei infected in Swiss Webster mouse assessed as mouse survival rate at 100 mg/kg administered once daily via oral gavage for 4 consecutive days beginning 1 hr after infection measured on day 16 post infection relative to control; format: functional; procedure, shortened: as §4
[18] = test system: Plasmodium berghei; experiment: Antimalarial activity against Plasmodium berghei infected in Swiss Webster mouse assessed as mouse survival rate at 200 mg/kg administered once daily via oral gavage for 4 consecutive days beginning 1 hr after infection measured on day 11 post infection relative to control; format: functional; procedure, shortened: as §3
[19] = test system: Plasmodium berghei; experiment: Antimalarial activity against Plasmodium berghei infected in Swiss Webster mouse assessed as mouse survival rate at 200 mg/kg administered once daily via oral gavage for 4 consecutive days beginning 1 hr after infection measured on day 7 post infection relative to control; format: functional; procedure, shortened: as §3
[20] = test system: Plasmodium berghei; experiment: Antimalarial activity against Plasmodium berghei infected in Swiss Webster mouse assessed as mouse survival rate at 200 mg/kg administered once daily via oral gavage for 4 consecutive days beginning 1 hr after infection measured on day 4 post infection relative to control; format: functional; procedure, shortened: as §3
[21] = test system: Plasmodium berghei; experiment: Antimalarial activity against Plasmodium berghei infected in Swiss Webster mouse assessed as mouse survival rate at 200 mg/kg administered once daily via oral gavage for 4 consecutive days beginning 1 hr after infection measured on day 20 post infection relative to control; format: functional; procedure, shortened: as §3
[22] = test system: Plasmodium berghei; experiment: Antimalarial activity against Plasmodium berghei infected in Swiss Webster mouse assessed as mouse survival rate at 200 mg/kg administered once daily via oral gavage for 4 consecutive days beginning 1 hr after infection measured on day 6 post infection relative to control; format: functional; procedure, shortened: as §3
[23] = test system: Plasmodium berghei; experiment: Antimalarial activity against Plasmodium berghei infected in Swiss Webster mouse assessed as mouse survival rate at 200 mg/kg administered once daily via oral gavage for 4 consecutive days beginning 1 hr after infection measured on day 5 post infection relative to control; format: functional; procedure, shortened: as §3
[24] = test system: Plasmodium berghei; experiment: Antimalarial activity against Plasmodium berghei infected in Swiss Webster mouse assessed as mouse survival rate at 200 mg/kg administered once daily via oral gavage for 4 consecutive days beginning 1 hr after infection measured on day 15 post infection relative to control; format: functional; procedure, shortened: as §3
[25] = test system: Plasmodium berghei; experiment: Antimalarial activity against Plasmodium berghei infected in Swiss Webster mouse assessed as mouse survival rate at 200 mg/kg administered once daily via oral gavage for 4 consecutive days beginning 1 hr after infection measured from day 16 to day 19 post infection relative to control; format: functional; procedure, shortened: as §3
[26] = test system: Plasmodium berghei; experiment: Antimalarial activity against Plasmodium berghei infected in Swiss Webster mouse assessed as mouse survival rate at 200 mg/kg administered once daily via oral gavage for 4 consecutive days beginning 1 hr after infection measured on day 10 post infection relative to control; format: functional; procedure, shortened: as §3
[27] = test system: Plasmodium falciparum; experiment: Antimalarial activity against Plasmodium falciparum 3D7 0087/N9 infected in NOD/SCID IL2R gamma null mouse assessed as compound concentration in whole blood require to reduce parasitemia in peripheral blood administered once daily via oral gavage for 4 consecutive days measured on day 7 post infection; format: functional

Compound | clearance [1] [mL/min/kg] | Vd [2] [L/kg] | bioavailability [3] [%] | Cmax [4] [ng/mL] | AUC(0-inf) [5] [ng·h/mL] | Tmax [6] [min] | AUC(0-inf) [7] [ng·h/mL] | survival at 200 mg/kg [8] [%] | survival at 200 mg/kg [11] [%] | survival at 100 mg/kg [12] [%] | survival at 200 mg/kg [13] [%] | survival at 100 mg/kg [14] [%] | survival at 200 mg/kg [15] [%] | survival at 100 mg/kg [17] [%] | survival at 200 mg/kg [18] [%] | survival at 200 mg/kg [19] [%] | survival at 200 mg/kg [20] [%] | survival at 200 mg/kg [21] [%] | survival at 200 mg/kg [22] [%] | survival at 200 mg/kg [23] [%] | other results
Cc1c(Oc2cnc(C(=O)N[C@@H](CO)CC(F)(F)F)cn2)ccc2c1B(O)OC2 | 3.97 | 0.741 | 64 | 2100 | 21000 | 60 | 13400 |  |  |  |  |  |  |  |  |  |  |  |  |  | 
Cc1c(Oc2cnc(C(=O)N3CC(O)(C(C)C)C3)cn2)ccc2c1B(O)OC2 |  |  |  |  |  |  |  | 100 | 100 | 100 | 100 | 100 | 100 | 100 | 100 | 100 | 100 | 100 | 100 | 100 | survival at 1.1 mg/kg [9]: 100%; survival at 100 mg/kg [10]: 80%; survival at 1.1 mg/kg [16]: 100%; survival at 200 mg/kg [24]: 100%; survival at 200 mg/kg [25]: 100%; survival at 200 mg/kg [26]: 100%
Cc1c(Oc2cnc(C(=O)N3CC(C)(O)C3)cn2)ccc2c1B(O)OC2 | 4.07 | 0.888 | 101 | 3900 | 20500 | 30 | 20700 |  |  | 60 |  | 0 |  | 60 |  |  |  |  |  |  | AUCED90 [27]: 1.4 µg.hr/ml/day
Cc1c(Oc2cnc(C(=O)NC(C)CO)cn2)ccc2c1B(O)OC2 (stereo not given) | 2.13 | 0.603 | 85 | 3800 | 39000 | 60 | 33000 |  |  |  |  |  |  |  |  |  |  |  |  |  | 
CCC[C@H](CO)NC(=O)c1cnc(Oc2ccc3c(c2C)B(O)OC3)cn1 | 4.05 | 0.874 | 103 | 4000 | 20500 | 30 | 21600 | 100 | 100 |  | 100 |  | 100 |  | 100 | 100 | 100 | 100 | 100 | 100 | AUCED90 [27]: 7.45 µg.hr/ml/day; survival at 200 mg/kg [24]: 100%; survival at 200 mg/kg [25]: 100%; survival at 200 mg/kg [26]: 100%
